Assay results from paper PMC3387347 (Investigational new drugs, 2012).

Columns and labels:
[1] = In vivo cassette dosing pharmacokinetic study in normal mice; parameters: species or system mouse; settings: for AUCb: normal brain; for Kp / clearance / Vd: male, ICR, mouse, 5 mg/kg, normal mice; for Kp: brain, intravenous, Pb (brain partition coefficient, AUCb/AUCp); for clearance / Vd: plasma, iv; for clearance: CL (total systemic clearance); for Vd: Vd (apparent volume of distribution)
How it was run: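 Adult male ICR mice each received a compound mixture in NMP:PEG300:water (1:4:5 by volume) as an IV bolus into a lateral tail vein. The dose was about 5 mg/kg per compound, with one compound at 1.67 mg/kg. Plasma and brain were collected at various times, stored at −80°C and quantified by LC/MS/MS. AUCb was derived by noncompartmental analysis.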

[2] = mice; cited from earlier work
Pgp = settings: cited from earlier work
[3] = cassette B, IV approximately 5 mg/kg
[4] = cassette C, IV approximately 5 mg/kg

COc1cc2ncnc(Nc3ccc(F)c(Cl)c3)c2cc1OCCCN1CCOCC1 [Gefitinib]
AUCb ([1]; cassette A, IV approximately 5 mg/kg (ON271320 1.67 mg/kg)): 1968.6 ng·h/g
AUCb [1, 3]: 2685.2 ng·h/g
AUCb [1, 4]: 3491.2 ng·h/g
Kp [1, 3]: 2.5
Kp [1, 4]: 1.9
clearance [1, 3]: 71.7 mL/min/kg
clearance [1, 4]: 43.3 mL/min/kg
Vd [1, 3]: 9.9 L/kg
Vd [1, 4]: 8.9 L/kg
bound to plasma proteins [2]: 95%
concentration reported to inhibit Pgp (Pgp): 100 µM
